Bioassay records as filed in PubChem.
Most compounds without a hit are left out; they make up all but 1.6% or so of the library.
p47phox inh = inhibitors of human p47phox binding. P14598. p47phox/p22phox peptide binding, fluorescence polarization, 2 h. inhibition, % at 24.7 µM. 220,000 tested, 0.53% active. AID 1274;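 note: 0% = p47phox with labelled peptide and 100% = labelled peptide alone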
14-3-3 Bad inh = disrupts binding of bovine 14-3-3 zeta to phospho-Bad peptide; P63103; TR-FRET 14-3-3zeta/Dy647-pBad peptide displacement, 1 h; inhibition, % at 21.7 µM; 220,000 tested, 0.71% active;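 active = inhibition above about 70%, limit read from the data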;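 note: 0% = full 14-3-3 plus peptide FRET controls and 100% = background without 14-3-3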
p97 inhibitor = blocks human p97 ATPase activity; recombinant p97 ATPase, Kinase-Glo ATP luminescence, 3 h; 220,000 tested, 0.42% active; P55072; AID 1481; inhibition, % at 8 µM; in the data active = inhibition above about 15%;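 note: 0% = DMSO vehicle and 100% = wells lacking enzyme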
eIF4E-4G inh = eIF4E/eIF4G interaction inhibition in translation initiation; P63073+Q04637; TR-FRET eIF4E-eIF4GI(517-606) binding, 2 h; inhibition, % at 21.7 µM; 220,000 tested, 0.37% active; AID 782;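 note: 0% = full FRET control wells and 100% = background wells lacking eIF4GI fragment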
Target sequence (P63073 whole entry, looked up, the tested form may be a part): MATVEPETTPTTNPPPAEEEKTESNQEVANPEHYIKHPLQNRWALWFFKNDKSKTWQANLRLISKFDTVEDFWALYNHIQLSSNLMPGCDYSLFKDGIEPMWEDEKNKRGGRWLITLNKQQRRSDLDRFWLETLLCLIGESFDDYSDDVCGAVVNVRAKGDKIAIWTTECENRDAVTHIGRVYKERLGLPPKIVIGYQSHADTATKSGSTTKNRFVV
Target sequence (Q04637 whole entry, looked up, the tested form may be a part): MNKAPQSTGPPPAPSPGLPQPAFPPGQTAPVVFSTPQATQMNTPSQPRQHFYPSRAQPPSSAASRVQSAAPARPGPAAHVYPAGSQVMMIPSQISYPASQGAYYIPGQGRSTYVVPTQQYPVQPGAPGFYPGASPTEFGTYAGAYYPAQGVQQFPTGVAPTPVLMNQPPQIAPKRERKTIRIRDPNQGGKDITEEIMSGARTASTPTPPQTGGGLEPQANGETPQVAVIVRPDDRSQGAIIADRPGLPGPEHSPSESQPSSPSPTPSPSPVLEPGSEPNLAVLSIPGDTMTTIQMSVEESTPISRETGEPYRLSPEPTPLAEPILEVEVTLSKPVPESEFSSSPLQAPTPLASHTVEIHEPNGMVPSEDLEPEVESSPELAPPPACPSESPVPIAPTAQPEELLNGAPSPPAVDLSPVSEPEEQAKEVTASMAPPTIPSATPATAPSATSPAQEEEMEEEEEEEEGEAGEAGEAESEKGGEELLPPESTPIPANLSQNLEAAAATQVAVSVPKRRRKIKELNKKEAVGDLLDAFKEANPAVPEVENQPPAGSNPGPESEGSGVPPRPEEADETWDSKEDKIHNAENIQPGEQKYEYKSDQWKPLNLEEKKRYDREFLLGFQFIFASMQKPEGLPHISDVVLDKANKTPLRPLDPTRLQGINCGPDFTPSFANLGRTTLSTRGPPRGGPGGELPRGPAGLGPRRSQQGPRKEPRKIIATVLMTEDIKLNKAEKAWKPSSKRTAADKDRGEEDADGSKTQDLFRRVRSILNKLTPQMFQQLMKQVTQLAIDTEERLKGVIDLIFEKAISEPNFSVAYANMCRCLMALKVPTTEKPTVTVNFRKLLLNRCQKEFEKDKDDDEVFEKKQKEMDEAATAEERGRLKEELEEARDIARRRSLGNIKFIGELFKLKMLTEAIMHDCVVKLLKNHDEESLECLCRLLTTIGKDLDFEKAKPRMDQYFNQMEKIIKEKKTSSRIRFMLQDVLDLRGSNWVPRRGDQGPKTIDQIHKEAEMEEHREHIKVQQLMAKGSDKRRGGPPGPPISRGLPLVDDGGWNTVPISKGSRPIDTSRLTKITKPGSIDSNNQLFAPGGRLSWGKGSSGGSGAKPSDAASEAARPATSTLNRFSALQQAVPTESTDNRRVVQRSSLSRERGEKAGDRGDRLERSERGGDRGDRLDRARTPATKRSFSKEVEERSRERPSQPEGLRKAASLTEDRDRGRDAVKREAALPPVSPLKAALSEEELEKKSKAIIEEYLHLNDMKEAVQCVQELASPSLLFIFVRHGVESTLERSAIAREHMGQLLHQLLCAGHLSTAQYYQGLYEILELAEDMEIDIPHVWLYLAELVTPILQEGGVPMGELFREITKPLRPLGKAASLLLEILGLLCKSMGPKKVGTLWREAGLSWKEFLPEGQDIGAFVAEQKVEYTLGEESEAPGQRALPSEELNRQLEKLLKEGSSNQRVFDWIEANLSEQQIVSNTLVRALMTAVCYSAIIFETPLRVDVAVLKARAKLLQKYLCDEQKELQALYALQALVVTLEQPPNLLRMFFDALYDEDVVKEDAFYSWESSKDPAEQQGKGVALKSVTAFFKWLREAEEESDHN
TbMetRS inhib = blocks T. brucei methionyl-tRNA synthetase activity. AID 624268. purified T. brucei MetRS, ATP depletion, Kinase-Glo luminescence. inhibition, % at 11.9 µM. 360,000 tested, 0.4% active;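 active = inhibition above a per-plate cutoff of the control wells' mean inhibition plus 3 SD, cut at about 5.5% in these data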;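 note: 0% = DMSO wells median and 100% = median of wells with control inhibitor compound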
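Dosing: 11.9 µM compound single dose, 0.9% DMSO; Assay system: purified T. brucei MetRS enzyme; Measured by: Kinase-Glo luciferase luminescence reporting remaining unconsumed ATP; Schedule: 15 min plus 2 h at 25 °C.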
SUMO HTRF inh = SUMOylation inhibition. P63279. HTRF SUMOylation assay, SAE1/SAE2 + UBC9, in vitro. inhibition, % at 35 µM. 290,000 tested, 0.36% active; in the data active = inhibition above about 50%, passing the limit was not always enough
TbMetRS confirm = confirmation of Trypanosoma brucei MetRS inhibitors; shares compounds with TbMetRS inhib; T. brucei MetRS enzyme, luminescence (ATP depletion); inhibition, % at 11.9 µM; 1,400 tested, 93% active; in the data active = inhibition above about 7%
Jurkat tox = counter-screen for T. brucei MetRS inhibitors: Jurkat cell cytotoxicity; shares compounds with TbMetRS inhib; Jurkat cells viability, ATP luminescence; inhibition, % at 8.3 µM; 1,400 tested, 12% active; in the data active = inhibition above about 15%;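 note: 0% = vehicle and 100% = reference inhibitor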
Tb MetRS inh FP = inhibits T. brucei methionyl tRNA synthetase in orthogonal FP test; shares compounds with TbMetRS inhib; purified T. brucei MetRS, fluorescence polarization; inhibition, % at 11.9 µM; 1,400 tested, 44% active; in the data active = inhibition above about 17%;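 note: 0% = vehicle wells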
* = called active by the depositor; nt = no result given.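 Rule for the calls, unless noted: active = inhibition above about 30% (limit read from the data); inactive = the rest.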

SMILES	p47phox inh	14-3-3 Bad inh	p97 inhibitor	eIF4E-4G inh	TbMetRS inhib	SUMO HTRF inh	TbMetRS confirm	Jurkat tox	Tb MetRS inh FP
O=C(CN1CCCCCC1)Nc1ccccc1C(=O)Nc1ccccc1	nt	nt	nt	nt	-0.4	nt	nt	nt	nt
O=C(Nc1cccc(Cl)c1)c1ccc(-n2cncn2)c([N+](=O)[O-])c1	-13.6	1.3	0.2	0.6	42.4*	15.4	65.7*	3.9	36.7*
Clc1ccc2nc(COc3ccccc3)[nH]c2c1	nt	nt	nt	nt	11.7*	-3.2	24.2*	50.5*	20.6*
COc1ccc2c(CC(=O)OCC(=O)Nc3ccc4c(c3)OCO4)coc2c1	-13.0	11.8	-4.5	1.0	10.0*	7.2	15.0*	-7.0	7.6
Cc1ccc(NC(=O)c2ccc(-n3cncn3)c([N+](=O)[O-])c2)cc1	-7.6	2.6	1.9	2.9	27.1*	0.7	46.0*	-0.1	15.2
CS(=O)(=O)N1CCN(c2ccc([N+](=O)[O-])c(NCc3ccccc3)c2)CC1	-13.8	-17.1	-2.4	-6.6	-0.1	-16.6	nt	nt	nt
Cc1ccc2[nH]c3c(NCCN4CCOCC4)ncnc3c2c1	-10.9	4.1	6.0	-0.8	11.1*	-7.1	22.3*	4.0	8.3
CS(=O)(=O)c1ccc(Cl)c(NC(=O)c2ccc(-n3cncn3)c([N+](=O)[O-])c2)c1	nt	nt	nt	nt	57.2*	nt	81.4*	5.8	67.0*
O=[N+]([O-])c1ccc(Cl)c2c1C1C=CCC1C(c1ccccn1)N2 (centres undefined)	0.3	-11.4	8.0	7.6	0.1	22.3	nt	nt	nt
CC1=CC(C)C(/C=N/N=C(N)N)C(C)C1 (centres undefined)	-4.9	-3.6	11.6	-1.0	-1.1	-1.1	nt	nt	nt
OCCNc1nc(Nc2cccc(O)c2)nc2ccccc12	-14.7	-1.1	10.3	4.7	17.5*	25.5	43.5*	1.8	14.2
Cn1c(NCc2cc(Br)ccc2O)nc2ccccc21	-11.7	-4.4	4.5	-0.5	41.3*	-10.0	57.6*	6.1	24.4*
CCOC(=O)N1CCC(NC(=O)c2cc(-c3ccc(OC)cc3)nc3ccccc23)CC1	nt	nt	nt	nt	-0.1	13.7	nt	nt	nt
CCC(=O)Nc1nnc(/C=C/c2ccc(OC)cc2)s1	-13.3	-4.9	-4.4	-3.3	0.3	30.9	nt	nt	nt
CC(Cc1ccccc1)NC(=O)c1cc([N+](=O)[O-])ccc1Cl (centres undefined)	-0.3	-0.4	-15.5	9.3	2.1	10.9	nt	nt	nt
Cc1cc(Br)ccc1NC(=O)c1ccc(-n2cncn2)c([N+](=O)[O-])c1	nt	nt	nt	nt	32.1*	nt	79.2*	1.6	52.4*
O=C(Nc1ccc(S(=O)(=O)Nc2cnc3ccccc3n2)cc1)c1ccc(Cl)c([N+](=O)[O-])c1	nt	nt	nt	nt	11.6*	8.5	24.2*	-0.9	6.9
O=C(NCc1ccco1)/C(=C/c1ccc(C(F)(F)F)cc1)c1nc2ccccc2[nH]1	-39.4	-8.1	8.8	1.7	7.7*	-0.8	5.0	29.9*	-2.8
COc1ccc(CNC(=O)CN2C(=O)NC(Cc3ccccc3)(c3ccccc3)C2=O)cc1OC (centres undefined)	nt	nt	nt	nt	-0.3	nt	nt	nt	nt
COc1ccc(NC(=O)c2cc(C3CCCCN3S(=O)(=O)c3ccc(F)cc3F)on2)c(C)c1 (centres undefined)	nt	nt	nt	nt	-0.1	nt	nt	nt	nt
O=C(O)CSc1c(-c2cccs2)[nH]c2ccccc12	-8.4	-2.6	0.3	3.6	1.7	-20.5	nt	nt	nt
CCc1c(C)nc2c(OC)cccc2c1SCCC(=O)O	2.2	12.3	5.1	3.5	-0.7	6.8	nt	nt	nt
O=C(CCCN1CCN(c2ccccc2)CC1)c1ccc(F)cc1	nt	nt	nt	nt	-0.2	nt	nt	nt	nt
Cc1ccc(NC(=O)CN(C)C(=O)c2ccc(Cl)c([N+](=O)[O-])c2)cc1	-17.4	-1.2	2.5	-0.2	35.5*	7.8	57.6*	1.4	36.9*
Cc1cc2c(c(=O)n1Cc1ccccn1)C(c1ccc3c(c1)OCO3)C(C#N)=C(N)O2 (centres undefined)	-7.7	-7.7	4.7	-0.9	13.8*	4.2	4.1	-9.7	2.5
SMILES	p47phox inh	14-3-3 Bad inh	p97 inhibitor	eIF4E-4G inh	TbMetRS inhib	SUMO HTRF inh	TbMetRS confirm	Jurkat tox	Tb MetRS inh FP
CCOC(=O)C1CCN(C(=O)c2ccc3c(=O)n4nc(Nc5ccccc5OC)sc4nc3c2)CC1	nt	nt	nt	nt	-0.4	nt	nt	nt	nt
Cc1ccc(CC2CC(=O)N(CCc3ccccc3)C2=O)cc1 (centres undefined)	0.3	-7.1	1.6	5.6	-0.2	-12.5	nt	nt	nt
O=C(Nc1nc2c(Cl)cccc2s1)c1ccc(Br)o1	-7.3	-119.4	-0.1	-250.6	6.8*	-68.1	4.4	-4.9	3.8
COC(=O)C[C@H]1CC[C@@H](NC(=O)Nc2c(C)noc2C)[C@@H](CO)O1	nt	nt	nt	nt	0.2	nt	nt	nt	nt
C[C@@H]1CN([C@H](C)CO)C(=O)CCCn2cc(nn2)CO[C@H]1CN(C)C(=O)c1ccccc1	nt	nt	nt	nt	-0.4	nt	nt	nt	nt
Cc1ccc2nc(Cl)c(/C=N/n3c(C)nnc3C)cc2c1	-1.3	-4.0	2.5	-0.2	-1.4	31.6	nt	nt	nt
O=C(NCc1nc2ccccc2[nH]1)C1=C[C@H](c2coc3ccccc3c2=O)C[C@H](OCc2ccc(CO)cc2)O1	-50.4	-6.2	nt	-1.2	23.7*	-8.5	58.1*	0.7	32.3*
O=C(CSc1nncn1-c1ccccc1F)NC1CC1	nt	nt	nt	nt	-0.3	nt	nt	nt	nt
O=C(NCCC1=CCCCC1)c1ccc(-n2cncn2)c([N+](=O)[O-])c1	nt	nt	nt	nt	14.7*	nt	32.5*	-1.2	19.8*
COc1ccc2oc3cc(NCCN(C)C)ccc3c(=O)c2c1	nt	nt	nt	nt	-0.7	nt	nt	nt	nt
CC1CN(S(=O)(=O)c2cccc(C(=O)Nc3ccc(S(=O)(=O)NC4=NCCCCC4)cc3)c2)CC(C)O1 (centres undefined)	nt	nt	nt	nt	-0.6	nt	nt	nt	nt
Cc1cc(C)c(NC(=O)CNC(=O)c2ccc(-n3cncn3)c([N+](=O)[O-])c2)c(C)c1	nt	nt	nt	nt	8.0*	nt	35.0*	-1.5	14.8
Cc1cc(Nc2cccc(F)c2)nc(-c2ccccc2O)n1	-21.9	15.6	2.9	1.9	0.5	-3.0	nt	nt	nt
CC(C)C1CC(=O)NC(SCC(=O)Nc2ccc(Br)cc2)=C1C#N (centres undefined)	1.8	-1.2	4.2	-4.4	11.9*	-7.2	18.2*	9.4	7.3
Cc1[nH]c(C)c(S(=O)(=O)Nc2cccc(Cl)c2C)c1C(=O)N1CCCCC1	nt	nt	nt	nt	24.4*	0.4	41.1*	0.9	19.8*
NS(=O)(=O)c1ccc(NC(=O)Cn2nc(C(=O)O)c3ccccc3c2=O)cc1	nt	nt	nt	nt	-0.3	12.8	nt	nt	nt
CN1c2ccsc2C(O)=C(C(=S)Nc2ccccc2)S1(=O)=O	-10.1	24.3	5.5	6.0	0.2	23.3	nt	nt	nt
O=C(NCc1nc2ccccc2[nH]1)C1=C[C@H](c2ccc3c(c2)OCO3)C[C@H](OCc2ccc(CO)cc2)O1	-4.8	-4.4	10.9	-4.4	53.9*	-13.0	89.9*	-5.2	60.3*
O=C(CC(=O)Nc1ccc(F)cc1)Nc1ccc(F)cc1	nt	nt	nt	nt	7.0*	-0.1	18.1*	-8.0	5.6
COc1cccc(CNC(=O)CSc2nc3ccc(C)cc3[nH]2)c1	nt	nt	nt	nt	5.8*	21.6	20.3*	-3.2	8.0
